How the values were obtained:
Format in all cases: functional
Stomoxys calcitrans [1] = experiment: In vitro insecticidal activity in bovine serum against adult stable fly
Outline: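 Twenty chilled 5-day-old hungry adult Stomoxys calcitrans in covered petri dish exposed to compound in bovine serum on saturated dental wick, incubated 24 or 48 h.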

Calliphoridae [2] = experiment: In vitro insecticidal activity in bovine serum against Blowfly larvae
Outline: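 In vitro bait: ~50 first-instar blowflies placed on dental wick saturated with compound in bovine serum, in loosely plugged tube, 27 °C, 55% RH, under fluorescent light, 24 h.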

Stomoxys calcitrans [3] = experiment: In vitro insecticidal activity against adult stable fly in serum collected from calves administered with 1.00 mg/kg
Stomoxys calcitrans [4] = experiment: Mortality percentage on day 6 in Adult stable flies after their exposure to sera for 48 hours, from the cattle, administered with the compound at 5 mg/kg
Outline: (§1)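 Calves given single intraruminal 5 mg/kg in 5 mL PEG-200, with vehicle and untreated controls; serum collected daily and fed on saturated dental wick to adult stable flies (20/dish) or ~50 first-instar blowflies; % mortality read after 48 h exposure.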

Stomoxys calcitrans [5] = experiment: Mortality percentage on day 7 in Adult stable flies after their exposure to sera for 24 hours, from the cattle, administered with the compound at 5 mg/kg
Outline: (§2)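 Calves given single intraruminal 5 mg/kg in 5 mL PEG-200 (two treated, one vehicle, one untreated). Blood taken pre-dose, 2, 5, 24 h, then daily; serum on saturated dental wick fed to adult stable flies (20/dish) or ~50 first-instar blowflies (27 °C, 55% RH); % mortality after 24 h exposure.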

Stomoxys calcitrans [6] = experiment: In vitro insecticidal activity against adult stable fly in serum collected from calves administered with 0.50 mg/kg; conditions: dose 0.5 mg/kg
Stomoxys calcitrans [7] = experiment: In vitro insecticidal activity against adult stable fly in serum collected from calves administered with 0.75 mg/kg
Stomoxys calcitrans [8] = experiment: In vitro insecticidal activity against adult stable fly in serum collected from calves administered with 1.50 mg/kg; conditions: dose 1.5 mg/kg
Stomoxys calcitrans [9] = experiment: In vitro insecticidal activity against adult stable fly in serum collected from calves administered with 1 mg/kg
Stomoxys calcitrans [10] = experiment: In vivo insecticidal activity against adult stable fly in serum collected from calves administered with 0.50 mg/kg; conditions: dose 0.5 mg/kg
Stomoxys calcitrans [11] = experiment: In vivo insecticidal activity against adult stable fly in serum collected from calves administered with 0.75 mg/kg
Stomoxys calcitrans [12] = experiment: In vivo insecticidal activity against adult stable fly in serum collected from calves administered with 1.0 mg/kg
Stomoxys calcitrans [13] = experiment: In vivo insecticidal activity against adult stable fly in serum collected from calves administered with 1.50 mg/kg; conditions: dose 1.5 mg/kg
Stomoxys calcitrans [14] = experiment: Mortality percentage after on day 2 in Adult stable flies after their exposure to sera for 24 hours, from the cattle, administered with the compound at 5 mg/kg; outline: as §2
Stomoxys calcitrans [15] = experiment: Mortality percentage on 0 day in Adult stable flies after their exposure to sera for 24 hours, from the cattle, administered with the compound at 5 mg/kg; outline: as §2
Stomoxys calcitrans [16] = experiment: Mortality percentage on 1 day in Adult stable flies after their exposure to sera for 24 hours, from the cattle, administered with the compound at 5 mg/kg; outline: as §2
Stomoxys calcitrans [17] = experiment: Mortality percentage on day 3 in Adult stable flies after their exposure to sera for 24 hours, from the cattle, administered with the compound at 5 mg/kg; outline: as §2
Stomoxys calcitrans [18] = experiment: Mortality percentage on day 3 in Adult stable flies after their exposure to sera for 48 hours, from the cattle, administered with the compound at 5 mg/kg; outline: as §1
Stomoxys calcitrans [19] = experiment: Mortality percentage on day 5 in Adult stable flies after their exposure to sera for 24 hours, from the cattle, administered with the compound at 5 mg/kg; outline: as §2
Stomoxys calcitrans [20] = experiment: Mortality percentage on day 6 in Adult stable flies after their exposure to sera for 24 hours, from the cattle, administered with the compound at 5 mg/kg; outline: as §2
Calliphoridae [21] = experiment: Mortality percentage on day 7 in Blowfly larvae after their exposure to sera for 24 hours, from the cattle administered with the compound at 5 mg/kg; outline: as §2
Calliphoridae [22] = experiment: In vivo insecticidal activity against Larval blowfly from calves administered with 0.50 mg/kg; conditions: dose 0.5 mg/kg
Outline: (§3)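 Calves dosed daily intraruminally through implanted rumen tube with diketone in 5 mL PEG-200 (vehicle and untreated controls). Daily serum fed on saturated dental wick to ~50 first-instar blowflies, 27 °C, 55% RH; mortality after 48 h (24 h where noted); day of onset of ≥50% mortality recorded.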

Calliphoridae [23] = experiment: In vivo insecticidal activity against Larval blowfly from calves administered with 0.75 mg/kg; outline: as §3
Calliphoridae [24] = experiment: In vivo insecticidal activity against Larval blowfly from calves administered with 1.0 mg/kg; outline: as §3
Calliphoridae [25] = experiment: In vivo insecticidal activity against Larval blowfly from calves administered with 1.50 mg/kg; conditions: dose 1.5 mg/kg; outline: as §3
Calliphoridae [26] = experiment: Mortality percentage on day 0 in Blowfly larvae after their exposure to sera for 24 hours, from the cattle administered with the compound at 5 mg/kg; outline: as §2
Calliphoridae [27] = experiment: Mortality percentage on day 2 in Blowfly larvae after their exposure to sera for 24 hours, from the cattle administered with the compound at 5 mg/kg; outline: as §2
Calliphoridae [28] = experiment: Mortality percentage on day 3 in Blowfly larvae after their exposure to sera for 24 hours, from the cattle administered with the compound at 5 mg/kg; outline: as §2
Calliphoridae [29] = experiment: Mortality percentage on day 3 in Blowfly larvae after their exposure to sera for 48 hours, from the cattle administered with the compound at 5 mg/kg; outline: as §1
Calliphoridae [30] = experiment: Mortality percentage on day 4 in Blowfly larvae after their exposure to sera for 24 hours, from the cattle administered with the compound at 5 mg/kg; outline: as §2
Calliphoridae [31] = experiment: Mortality percentage on day 4 in Blowfly larvae after their exposure to sera for 48 hours, from the cattle administered with the compound at 5 mg/kg; outline: as §1
Calliphoridae [32] = experiment: Mortality percentage on day 5 in Blowfly larvae after their exposure to sera for 24 hours, from the cattle administered with the compound at 5 mg/kg; outline: as §2
Calliphoridae [33] = experiment: Mortality percentage on day 5 in Blowfly larvae after their exposure to sera for 48 hours, from the cattle administered with the compound at 5 mg/kg; outline: as §1
Calliphoridae [34] = experiment: Mortality percentage on day 6 in Blowfly larvae after their exposure to sera for 24 hours, from the cattle administered with the compound at 5 mg/kg; outline: as §2
Calliphoridae [35] = experiment: Mortality percentage on day 6 in Blowfly larvae after their exposure to sera for 48 hours, from the cattle administered with the compound at 5 mg/kg; outline: as §1
Stomoxys calcitrans [36] = experiment: Mortality percentage on day 5 in Adult stable flies after their exposure to sera for 48 hours, from the cattle, administered with the compound at 5 mg/kg; outline: as §1
Calliphoridae [37] = experiment: Mortality percentage on day 1 in Blowfly larvae after their exposure to sera for 24 hours, from the cattle administered with the compound at 5 mg/kg; outline: as §2
Stomoxys calcitrans [38] = experiment: In vitro insecticidal activity against adult stable fly in serum collected from calves administered with 0.35 mg/kg
Stomoxys calcitrans [39] = experiment: In vivo insecticidal activity against adult stable fly in serum collected from calves administered with 1 mg/kg
Calliphoridae [40] = experiment: In vivo insecticidal activity against Larval blowfly from calves administered with 0.20 mg/kg; conditions: dose 0.2 mg/kg; outline: as §3

SMILES: O=C(/C=C(\[O-])c1cc(Cl)cc(Cl)c1)C(F)(F)F.[Na+]
- Lowest effective concentration (Stomoxys calcitrans [1]): 25 p.p.m.
- Lowest effective concentration (Calliphoridae [2]): 20 p.p.m.

SMILES: O=C(/C=C(\[O-])c1cc(Cl)cc(Cl)c1)C(F)(F)C(F)F.[Na+]
- Lowest effective concentration (Stomoxys calcitrans [1]): 20 p.p.m.
- Activity (Stomoxys calcitrans [3]): 5 day of onset
- Lowest effective concentration (Calliphoridae [2]): 25 p.p.m.

SMILES: O=C(/C=C(\[O-])c1ccc(F)c(F)c1)C(F)(F)C(F)(F)C(F)(F)F.[Na+]
- Lowest effective concentration (Stomoxys calcitrans [1]): 25 p.p.m.
- Lowest effective concentration (Calliphoridae [2]): 30 p.p.m.

SMILES: O=C(/C=C(\[O-])c1ccc(C(F)(F)F)cc1)C(F)(F)C(F)(F)C(F)(F)F.[Na+]
- Lowest effective concentration (Stomoxys calcitrans [1]): 30 p.p.m.
- Lowest effective concentration (Calliphoridae [2]): 35 p.p.m.

SMILES: O=C(/C=C(\[O-])c1cccc(C(F)(F)F)c1)C(F)(F)C(F)(F)C(F)(F)F.[Na+]
- Lowest effective concentration (Stomoxys calcitrans [1]): 35 p.p.m.
- Lowest effective concentration (Calliphoridae [2]): 40 p.p.m.

SMILES: O=C(/C=C(\[O-])c1cc(Cl)cc(Cl)c1)C(F)(F)C(F)(F)F.[Na+]
- mortality at 5 mg/kg (Stomoxys calcitrans [4]): 30%
- mortality at 5 mg/kg (Stomoxys calcitrans [5]): 10%
- Lowest effective concentration (Stomoxys calcitrans [1]): 20 p.p.m.
- Activity (Stomoxys calcitrans [6]): 6 day of onset
- Activity (Stomoxys calcitrans [7]): 4 day of onset
- Activity (Stomoxys calcitrans [8]): 2 day of onset
- Activity (Stomoxys calcitrans [9]): 3 day of onset
- Activity (Stomoxys calcitrans [10]): 6 day of onset
- Activity (Stomoxys calcitrans [11]): 4 day of onset
- Activity (Stomoxys calcitrans [12]): 3 day of onset
- Activity (Stomoxys calcitrans [13]): 2 day of onset
- mortality at 5 mg/kg (Stomoxys calcitrans [14]): 55%
- mortality at 5 mg/kg (Stomoxys calcitrans [15]): 0%
- mortality at 5 mg/kg (Stomoxys calcitrans [16]): 20%
- mortality at 5 mg/kg (Stomoxys calcitrans [17]): 45%
- mortality at 5 mg/kg (Stomoxys calcitrans [18]): 100%
- mortality at 5 mg/kg (Stomoxys calcitrans [19]): 0%
- mortality at 5 mg/kg (Stomoxys calcitrans [20]): 0%
- mortality at 5 mg/kg (Calliphoridae [21]): 0%
- Activity (Calliphoridae [22]): 6 day of onset
- Activity (Calliphoridae [23]): 4 day of onset
- Activity (Calliphoridae [24]): 5 day of onset
- Activity (Calliphoridae [25]): 2 day of onset
- mortality at 5 mg/kg (Calliphoridae [26]): 0%
- mortality at 5 mg/kg (Calliphoridae [27]): 0%
- mortality at 5 mg/kg (Calliphoridae [28]): 0%
- mortality at 5 mg/kg (Calliphoridae [29]): 100%
- mortality at 5 mg/kg (Calliphoridae [30]): 0%
- mortality at 5 mg/kg (Calliphoridae [31]): 50%
- mortality at 5 mg/kg (Calliphoridae [32]): 0%
- mortality at 5 mg/kg (Calliphoridae [33]): 0%
- mortality at 5 mg/kg (Calliphoridae [34]): 0%
- mortality at 5 mg/kg (Calliphoridae [35]): 0%
- Lowest effective concentration (Calliphoridae [2]): 40 p.p.m.
- mortality at 5 mg/kg (Stomoxys calcitrans [36]): 80%
- mortality at 5 mg/kg (Calliphoridae [37]): 0%

SMILES: O=C(/C=C(\[O-])c1ccc(Cl)c(Cl)c1)C(F)(F)C(F)(F)C(F)(F)F.[Na+]
- Lowest effective concentration (Stomoxys calcitrans [1]): 25 p.p.m.
- Lowest effective concentration (Calliphoridae [2]): 30 p.p.m.

SMILES: CNC(=O)Oc1cccc2c1OC(C)(C)C2 [CARBOFURAN]
- Lowest effective concentration (Stomoxys calcitrans [1]): 1 p.p.m.
- Lowest effective concentration (Calliphoridae [2]): 5 p.p.m.

SMILES: Cc1c(COC(=O)C2C(/C=C(\Cl)C(F)(F)F)C2(C)C)cccc1-c1ccccc1 (stereo not drawn)
- Lowest effective concentration (Stomoxys calcitrans [1]): 25 p.p.m.
- Lowest effective concentration (Calliphoridae [2]): 5 p.p.m.

SMILES: CC[C@H](C)[C@H]1O[C@]2(C=C[C@@H]1C)C[C@@H]1C[C@@H](C/C=C(\C)[C@@H](O[C@H]3C[C@H](OC)[C@@H](O[C@H]4C[C@H](OC)[C@@H](O)[C@H](C)O4)[C@H](C)O3)[C@@H](C)/C=C/C=C3\CO[C@@H]4[C@H](O)C(C)=C[C@@H](C(=O)O1)[C@]34O)O2 [ABAMECTIN COMPONENT B1A]
- Lowest effective concentration (Stomoxys calcitrans [1]): 10 p.p.m.
- Lowest effective concentration (Calliphoridae [2]): 0.5 p.p.m.

SMILES: O=C(/C=C(\[O-])c1cc(Br)cc(Br)c1)C(F)(F)C(F)(F)C(F)(F)F.[Na+]
- Lowest effective concentration (Stomoxys calcitrans [1]): 25 p.p.m.
- Lowest effective concentration (Calliphoridae [2]): 25 p.p.m.

SMILES: O=C(/C=C(\[O-])c1ccc(Cl)cc1)C(F)(F)C(F)(F)C(F)(F)F.[Na+]
- Lowest effective concentration (Stomoxys calcitrans [1]): 25 p.p.m.
- Lowest effective concentration (Calliphoridae [2]): 50 p.p.m.

SMILES: O=C(/C=C(\[O-])c1cc(Cl)cc(Cl)c1)C(F)(F)C(F)(F)C(F)(F)F.[Na+]
- Lowest effective concentration (Stomoxys calcitrans [1]): 25 p.p.m.
- Activity (Stomoxys calcitrans [38]): 9 day of onset
- Activity (Stomoxys calcitrans [6]): 4 day of onset
- Activity (Stomoxys calcitrans [3]): 3 day of onset
- Activity (Stomoxys calcitrans [10]): 4 day of onset
- Activity (Stomoxys calcitrans [39]): 3 day of onset
- Activity (Calliphoridae [22]): 8 day of onset
- Lowest effective concentration (Calliphoridae [2]): 15 p.p.m.
- Activity (Calliphoridae [40]): 5 day of onset

From ChEMBL document CHEMBL1124591, “Polyfluoro 1,3-diketones as systemic insecticides” (1989)
